Experimental data reported in paper PMC4609290 (Molecular cell, 2015).

How the values were obtained:
[1] = tested on: chromatin (HeLa cells); experiment: In situ fractionation, fluorescence microscopy; format: cell-based; conditions: detergent treatment prior to fixation, 30–60 cells, three independent fields, two biological replica
[2] = tested on: chromatin (U2OS cells); format: cell-based
In short: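 Lysates from U2OS cells expressing wild-type or mutant GFP-AF10 were biochemically separated into soluble and chromatin-enriched fractions, then Western blotted with the indicated antibodies. Whole cell extract controlled for total AF10 expression, and tubulin and H3 levels controlled for integrity of fractionation.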

[3] = tested on: ML2 leukemia cells; experiment: Proliferation of ML2 cells; format: cell-based; conditions: AF10-depleted ML2 cells; three independent experiments
In short: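 Growth curves were run on ML2 leukemia cells (MLL-AF6 fusion) carrying control or AF10-targeting sgRNA, either without reconstitution or reconstituted with wild-type AF10 or AF10L107A. SEM came from three independent experiments.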

[4] = tested on: PABPC1 gene, U2OS cells; experiment: ChIP of GFP at PABPC1; format: cell-based; conditions: % GFP signal/input, three experiments
In short: (§1)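 Direct ChIP at the PABPC1 gene used two primer positions along the gene in the U2OS AF10 complementation lines. GFP enrichment was expressed as % GFP signal/input. H3K79me2 signal was normalized to total H3 signal. SEM came from three experiments.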

[5] = tested on: H3K79me2 at the PABPC1 gene, U2OS cells; experiment: ChIP of H3K79me2 at PABPC1; format: cell-based; conditions: AF10 deleted, normalized to total H3, three experiments
In short: as §1

[6] = tested on: H3(15-34) peptides; experiment: Peptide pull-down and ITC of AF10PZP mutants; format: binding; conditions: pull-down and ITC assays
In short: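 Alanine substitutions were made at AF10PZP residues that contact H3T22, H3K23, H3A24, H3R26 and H3K27. GST-AF10PZP (pGEX-6P-1 construct) was used in pull-downs with biotinylated H3(15-34) peptides, and binding was also assessed by ITC.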

B1: GFP-AF10L107A: AF10 mutant that abolishes H3 binding, involved in both K23 and K27 side-chain recognition (protein)
chain: MVSSDRPVSLEDEVSHSMKEMIGGCCVCSDERGWAENPLVYCDGHGCSVAVHQACYGIVQVPTGPWFCRKCESQERAARVRCELCPHKDGALKRTDNGGWAHVVCAAYIPEVQFANVSTMEPIVLQSVPHDRYNKTCYICDEQGRESKAATGACMTCNKHGCRQAFHVTCAQFAGLLCEEEGNGADNVQYCGYCKYHFSKLKKSKRGS
modifications: left off: GST, end not stated, kept
[1]
  chromatin-association by in situ fractionation: Decreased chromatin-association
[2]; tetracycline-inducible GFP-AF10
  AF10 enrichment at chromatin: reduced in comparison to wild-type AF10
[2]; versus wild-type AF10
  AF10 detected in the soluble fraction: more mutant being detected in the soluble fraction
[3]
  reversal of decreased proliferation: but not with mutant AF10L107A
[4]
  occupancy at the PABPC1 gene: low relative to wild-type GFP-AF10
[5]
  reconstitution of H3K79me2 signal at PABPC1: but not upon induction of GFP-AF10L107A
[6]
  effect of AF10PZP mutation on binding to H3 peptides: abolishes H3 binding
